From article PMC5901702 (Journal of biomolecular screening, 2012)

Molecular target: T1, rat IDE (Rattus norvegicus, UniProt P35559)
T1 sequence (P35559 1-1019): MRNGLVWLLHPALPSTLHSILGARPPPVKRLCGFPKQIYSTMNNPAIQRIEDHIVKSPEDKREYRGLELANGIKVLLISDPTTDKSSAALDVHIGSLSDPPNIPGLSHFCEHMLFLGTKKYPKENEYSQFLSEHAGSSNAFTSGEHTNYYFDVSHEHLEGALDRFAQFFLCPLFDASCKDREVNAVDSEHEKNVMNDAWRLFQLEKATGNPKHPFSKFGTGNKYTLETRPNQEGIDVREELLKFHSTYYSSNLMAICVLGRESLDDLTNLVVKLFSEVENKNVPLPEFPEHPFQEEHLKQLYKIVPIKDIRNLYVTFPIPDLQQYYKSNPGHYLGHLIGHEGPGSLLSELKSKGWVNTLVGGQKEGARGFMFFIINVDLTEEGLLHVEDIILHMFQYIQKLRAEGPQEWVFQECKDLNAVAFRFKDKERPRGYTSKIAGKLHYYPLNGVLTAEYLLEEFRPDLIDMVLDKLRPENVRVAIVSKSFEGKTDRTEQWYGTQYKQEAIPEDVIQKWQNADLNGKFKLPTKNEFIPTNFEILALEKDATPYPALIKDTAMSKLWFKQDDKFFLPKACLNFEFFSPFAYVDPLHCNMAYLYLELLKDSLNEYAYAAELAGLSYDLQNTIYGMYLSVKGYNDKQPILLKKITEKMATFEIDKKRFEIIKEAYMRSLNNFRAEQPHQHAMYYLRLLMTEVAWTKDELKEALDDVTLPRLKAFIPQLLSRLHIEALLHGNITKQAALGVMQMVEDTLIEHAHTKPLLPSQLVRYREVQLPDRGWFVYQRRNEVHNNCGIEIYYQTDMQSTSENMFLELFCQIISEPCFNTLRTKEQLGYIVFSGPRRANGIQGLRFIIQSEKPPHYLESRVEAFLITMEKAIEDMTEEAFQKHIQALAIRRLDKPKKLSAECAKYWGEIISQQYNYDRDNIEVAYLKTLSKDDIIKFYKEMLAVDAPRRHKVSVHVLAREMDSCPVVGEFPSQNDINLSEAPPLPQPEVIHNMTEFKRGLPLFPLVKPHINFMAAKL
Assay: Thermal melt
Assay type: binding
Settings: 100 µM compound; rat IDE 0.5 µM; 28 to 70 °C
Method in brief: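 Thermal shift: recombinant rat IDE (0.5 µM) with 5× SYPRO Orange in 0.1 M KPi pH 7.6, plus DMSO or compound (100 µM). Samples were held 60 min in the dark at room temperature under mineral oil, then heated 28–70 °C in 1–3 °C steps. Fluorescence was read at 465/590 nm. Tm came from a four-parameter variable-slope sigmoidal fit.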

## O=S(=O)(O)c1cc(O)c2c(O)c(N=Nc3cccc4ccccc34)c(S(=O)(=O)O)cc2c1 [Compound 3]
  shift in thermal melting profile (Tm) of IDE: substantial shift in the melting profile
